Data as given in ChEMBL document CHEMBL4480362, “Design and synthesis of DNA-intercalative naphthalimide-benzothiazole/cinnamide derivatives: cytotoxicity evaluation and topoisomerase-IIα inhibition” (Medchemcomm, 2019).
The source made the active and inactive calls. No cut-off for these calls is given here.

Experiments:
MCF7 = test: Cytotoxicity against human MCF7 cells assessed as reduction in cell viability after 48 hrs by MTT assay; format: functional, cell-based; conditions: MCF7, 48 h
Procedure, shortened: (§1)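 Cell lines from NCCS were grown in DMEM with 10% FBS, penicillin and streptomycin at 37 °C, 5% CO2. Cells were seeded, left 24 h, then exposed to compound for 48 h. MTT (5 mg/ml stock) was added for 4 h. Formazan was dissolved in DMSO and absorbance read at 570 nm.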

HT-29 = test: Cytotoxicity against human HT-29 cells assessed as reduction in cell viability after 48 hrs by MTT assay; format: functional, cell-based; conditions: HT-29, 48 h; procedure, shortened: as §1
A549 = test: Cytotoxicity against human A549 cells assessed as reduction in cell viability after 48 hrs by MTT assay; format: functional, cell-based; conditions: A549, 48 h; procedure, shortened: as §1
Calf thymus DNA [1] = test: Binding affinity to calf thymus DNA assessed as hyperchromicity at 15 to 30 uM by CD spectroscopic method; format: nucleic-acid assay; conditions: Bos taurus
Procedure, shortened: (§2)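 CD spectra recorded from 225 to 325 nm with about 15 × 10^-6 M CT DNA. Compound:DNA molar ratios were 1:0 and 1:1, in 100 mM TE (pH 7.0) at 25 °C. Each spectrum is the average of three scans.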

Calf thymus DNA [2] = test: Binding affinity to calf thymus DNA assessed as hypochromic shift formation at 25 uM by UV-vis spectra method; format: nucleic-acid assay; conditions: Bos taurus
Procedure, shortened: (§3)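 CT DNA titrated into a cuvette holding about 25 µM hybrid in 100 mM TE (pH 7.0), at 25 °C with a 1 cm quartz cell. The compound stock was in DMSO, diluted into buffer. DNA was added stepwise until the hybrid absorption band stayed at a fixed wavelength. Solutions were prepared fresh the same day.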

Calf thymus DNA [3] = test: Binding affinity to calf thymus DNA assessed as change in viscosity at 15 uM by ethidium bromide staining-based method; format: nucleic-acid assay; conditions: Bos taurus
Calf thymus DNA [4] = test: Binding affinity to calf thymus DNA assessed as increase in emission peak intensity at 10 uM by fluorescence spectroscopic method; format: nucleic-acid assay; conditions: Bos taurus
Procedure, shortened: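 Compound held constant at 10 µM and titrated with CT DNA added in multiples of 0.5 µM, at 25 °C in a 1 cm quartz cuvette. Excitation at 350 nm; emission recorded from 355 to 500 nm after each addition. Spectra are averages of three scans.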

[5] = system: Panel NCI-60 (60 carcinoma cell lines); test: Growth inhibition of human NCI60 cells after 72 hrs by SRB assay; format: functional
Calf thymus DNA [6] = test: Binding affinity to calf thymus DNA assessed as positive band formation at 15 to 30 uM by CD spectroscopic method; format: nucleic-acid assay; conditions: Bos taurus; procedure, shortened: as §2
[7] = target: DNA topoisomerase 2-alpha (Homo sapiens) (UniProt P11388); test: Inhibition of topoisomerase 2 (unknown origin) assessed as reduction in decatenation of kinetoplast DNA at 100 uM incubated for 30 mins by ethidium bromide staining based gel electrophoresis method
Calf thymus DNA [8] = test: Binding affinity to calf thymus DNA assessed as absorption band formation at 25 uM by UV-vis spectra method; format: nucleic-acid assay; conditions: Bos taurus; procedure, shortened: as §3
Calf thymus DNA [9] = test: Binding affinity to calf thymus DNA assessed as bathochromic shift at 25 uM by UV-vis spectra method; format: nucleic-acid assay; conditions: Bos taurus; procedure, shortened: as §3

Chain of DNA topoisomerase 2-alpha (Homo sapiens) (P11388 whole entry): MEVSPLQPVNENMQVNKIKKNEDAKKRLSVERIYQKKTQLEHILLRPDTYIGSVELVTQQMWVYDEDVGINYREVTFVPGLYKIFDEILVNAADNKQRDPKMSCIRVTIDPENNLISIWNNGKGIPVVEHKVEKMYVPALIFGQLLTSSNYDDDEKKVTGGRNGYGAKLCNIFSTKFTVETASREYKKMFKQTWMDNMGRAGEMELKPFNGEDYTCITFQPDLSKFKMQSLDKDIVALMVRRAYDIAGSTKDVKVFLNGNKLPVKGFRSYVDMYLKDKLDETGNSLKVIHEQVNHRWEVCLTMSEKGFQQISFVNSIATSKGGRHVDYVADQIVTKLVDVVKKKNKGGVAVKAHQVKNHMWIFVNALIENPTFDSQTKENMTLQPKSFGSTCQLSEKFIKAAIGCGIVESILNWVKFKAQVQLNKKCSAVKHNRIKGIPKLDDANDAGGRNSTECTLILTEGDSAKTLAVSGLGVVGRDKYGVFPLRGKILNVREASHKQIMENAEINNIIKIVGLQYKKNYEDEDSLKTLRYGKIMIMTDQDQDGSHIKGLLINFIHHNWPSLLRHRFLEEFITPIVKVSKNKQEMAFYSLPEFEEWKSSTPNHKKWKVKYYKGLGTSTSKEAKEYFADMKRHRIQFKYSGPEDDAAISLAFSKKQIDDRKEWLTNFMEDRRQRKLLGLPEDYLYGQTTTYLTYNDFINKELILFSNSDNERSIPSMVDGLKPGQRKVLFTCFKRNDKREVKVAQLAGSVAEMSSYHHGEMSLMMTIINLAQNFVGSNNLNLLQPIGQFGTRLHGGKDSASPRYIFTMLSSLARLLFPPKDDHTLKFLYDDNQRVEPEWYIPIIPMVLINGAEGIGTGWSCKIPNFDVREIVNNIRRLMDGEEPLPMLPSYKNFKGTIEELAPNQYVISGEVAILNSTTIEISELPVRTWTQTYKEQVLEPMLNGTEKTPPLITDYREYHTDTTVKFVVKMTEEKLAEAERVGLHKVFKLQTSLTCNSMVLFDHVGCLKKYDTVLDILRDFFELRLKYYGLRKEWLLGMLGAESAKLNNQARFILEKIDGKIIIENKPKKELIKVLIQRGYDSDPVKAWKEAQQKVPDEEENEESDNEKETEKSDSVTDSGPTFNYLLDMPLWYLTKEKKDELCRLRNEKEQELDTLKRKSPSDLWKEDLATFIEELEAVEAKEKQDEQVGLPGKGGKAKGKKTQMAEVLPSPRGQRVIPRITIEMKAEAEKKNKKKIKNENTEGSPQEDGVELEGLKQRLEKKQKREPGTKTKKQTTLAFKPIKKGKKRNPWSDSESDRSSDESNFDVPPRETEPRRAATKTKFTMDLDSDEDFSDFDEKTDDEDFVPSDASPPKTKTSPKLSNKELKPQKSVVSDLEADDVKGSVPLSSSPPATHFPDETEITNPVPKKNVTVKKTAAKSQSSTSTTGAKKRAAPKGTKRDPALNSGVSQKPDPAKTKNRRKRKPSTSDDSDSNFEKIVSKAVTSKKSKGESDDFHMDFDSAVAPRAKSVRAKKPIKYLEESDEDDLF

| Activity (Calf thymus DNA [1]) | Activity (Calf thymus DNA [2]) | Activity (Calf thymus DNA [3]) | Activity (Calf thymus DNA [4]) | Activity (Calf thymus DNA [6]) | inhibition [7] | Activity (Calf thymus DNA [8]) | Activity (Calf thymus DNA [9]) [nm] | Structure (SMILES) | IC50 (MCF7) [µM] | IC50 (HT-29) [µM] | IC50 (A549) [µM] | GI50 [5] [µM] |
| --- | --- | --- | --- | --- | --- | --- | --- | --- | --- | --- | --- | --- |
| – | – | – | – | – | – | – | – | CCOc1ccc(/C=C/C(=O)N2CCN(CCN3C(=O)c4cccc5cccc(c45)C3=O)CC2)cc1 | 28.9 | 12 | 19.4 | – |
| – | – | – | – | – | – | – | – | O=C(/C=C/c1ccc(F)c(F)c1)N1CCN(CCN2C(=O)c3cccc4cccc(c34)C2=O)CC1 | 28.3 | 13.4 | 18.4 | – |
| – | – | – | – | – | – | – | – | Cc1cc2nc(NC(=O)CN3CCN(CCN4C(=O)c5cccc6cccc(c56)C4=O)CC3)sc2cc1C | 12.6 | 4.98 | 6.2 | – |
| Active | Active | Active | Active | Active | Active | – | – | Cc1nc2ccc(NC(=O)CN3CCN(CCN4C(=O)c5cccc6cccc(c56)C4=O)CC3)cc2s1 | 5.08 | 3.47 | 3.89 | 1.19 to 14.1 |
| – | – | – | – | – | – | – | – | COc1ccc(/C=C/C(=O)N2CCN(CCN3C(=O)c4cccc5cccc(c45)C3=O)CC2)c(OC)c1 | 28.7 | 23.9 | 27.2 | – |
| Active | – | inactive | Active | – | inactive | – | – | O=C(/C=C/c1ccccc1)N1CCN(CCN2C(=O)c3cccc4cccc(c34)C2=O)CC1 | 22.9 | 16 | 21.9 | – |
| – | – | – | – | – | – | – | – | O=C(/C=C/c1cc(F)ccc1F)N1CCN(CCN2C(=O)c3cccc4cccc(c34)C2=O)CC1 | 11.2 | 4.18 | 6.39 | – |
| – | – | – | – | – | – | – | – | O=C(CN1CCN(CCN2C(=O)c3cccc4cccc(c34)C2=O)CC1)Nc1nc2ccccc2s1 | 26.5 | 10.8 | 14.8 | – |
| – | Active | Active | Active | Active | Active | Active | – | O=C(/C=C/c1ccc2c(c1)OCO2)N1CCN(CCN2C(=O)c3cccc4cccc(c34)C2=O)CC1 | 18 | 3.8 | 4.79 | – |
| – | – | – | – | – | – | – | – | O=C(/C=C/c1ccc(F)cc1F)N1CCN(CCN2C(=O)c3cccc4cccc(c34)C2=O)CC1 | 23.5 | 17.4 | 16.2 | – |
| Active | – | Active | Active | Active | Active | Active | 2 | O=C(CN1CCN(CCN2C(=O)c3cccc4cccc(c34)C2=O)CC1)Nc1ccc2ncsc2c1 | 7.91 | 3.72 | 4.07 | 1.38 to 43.3 |
| – | – | – | – | – | – | – | – | O=C(/C=C/c1cc(F)c(F)c(F)c1)N1CCN(CCN2C(=O)c3cccc4cccc(c34)C2=O)CC1 | 19.5 | 13.8 | 14.8 | – |
| – | – | – | – | – | – | – | – | Cc1ccc2nc(NC(=O)CN3CCN(CCN4C(=O)c5cccc6cccc(c56)C4=O)CC3)sc2c1 | 15 | 4.07 | 8.07 | – |
| – | – | – | – | – | – | – | – | COc1ccc2nc(NC(=O)CN3CCN(CCN4C(=O)c5cccc6cccc(c56)C4=O)CC3)sc2c1 | 7.94 | 4.22 | 4.76 | – |
| – | – | – | – | – | – | – | – | CN(C)c1ccc(/C=C/C(=O)N2CCN(CCN3C(=O)c4cccc5cccc(c45)C3=O)CC2)cc1 | 13.1 | 4.01 | 8.26 | – |
| – | – | – | – | – | – | – | – | COc1ccc(/C=C/C(=O)N2CCN(CCN3C(=O)c4cccc5cccc(c45)C3=O)CC2)cc1O | 13.7 | 10.3 | 14.2 | – |
| Active | – | – | – | – | – | – | – | COc1cccc(/C=C/C(=O)N2CCN(CCN3C(=O)c4cccc5cccc(c45)C3=O)CC2)c1 | 34.1 | 15.6 | 21.7 | – |
| – | – | – | – | – | – | – | – | O=C(/C=C/c1cc(F)cc(F)c1)N1CCN(CCN2C(=O)c3cccc4cccc(c34)C2=O)CC1 | 13.7 | 8.39 | 6.41 | – |
| – | – | – | – | – | – | – | – | CCOc1ccc2nc(NC(=O)CN3CCN(CCN4C(=O)c5cccc6cccc(c56)C4=O)CC3)sc2c1 | 17.4 | 11.1 | 16.6 | – |
| – | – | – | – | – | – | – | – | O=C(/C=C/c1cccc(C(F)(F)F)c1)N1CCN(CCN2C(=O)c3cccc4cccc(c34)C2=O)CC1 | 26.4 | 17 | 19.7 | – |

| Structure (SMILES) | Activity (Calf thymus DNA [1]) | Activity (Calf thymus DNA [2]) | Activity (Calf thymus DNA [3]) | Activity (Calf thymus DNA [4]) | Activity (Calf thymus DNA [6]) | inhibition [7] | Activity (Calf thymus DNA [8]) | Activity (Calf thymus DNA [9]) [nm] | IC50 (MCF7) [µM] | IC50 (HT-29) [µM] | IC50 (A549) [µM] | GI50 [5] [µM] |
| --- | --- | --- | --- | --- | --- | --- | --- | --- | --- | --- | --- | --- |
| CN(C)CCN1C(=O)c2cccc3cc(N)cc(c23)C1=O [AMONAFIDE] | – | – | – | – | – | inactive | – | – | 4.05 | 5.46 | 7.76 | – |
